Here are results for five molecules from ChEMBL document CHEMBL1143881, “Sulfonamidolactam inhibitors of coagulation factor Xa” (Bioorg Med Chem Lett, 2008).

The nature of data set [1]: Selectivity for human factor 10a over thrombin.
The target in data set [2] is Coagulation factor X (Homo sapiens, UniProt P00742). Briefly: Inhibition of human factor 10a. In short, it runs like this: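 Inhibition constant (Ki) measured against purified human factor Xa; each value is the average of two independent experiments (n = 2).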
Data set [3] in a line: Selectivity for human factor 10a over factor 7a.
Data set [4] can be described thus: Selectivity for human factor 10a over trypsin.
Data set [5] relates to Plasma. Briefly: Anticoagulant efficacy in human citreated plasma assessed as concentration required to double prothrombin time. The format is functional.
Data set [6] is described as follows: Apparent permeability across human Caco-2 cells. It is filed as ADME, cell-based.
The nature of data set [7]: Clearance in dog. The settings on record: in vivo. The format is ADME, organism-based, Canis lupus familiaris.
Data set [8] can be described thus: Oral bioavailability in dog. The format is ADME, organism-based, Canis lupus familiaris. The settings on record: in vivo.
The nature of data set [9]: Half life in dog. As to conditions: in vivo. It is filed as ADME, organism-based, Canis lupus familiaris.

Sequence of Coagulation factor X (P00742 41-179 limits assumed): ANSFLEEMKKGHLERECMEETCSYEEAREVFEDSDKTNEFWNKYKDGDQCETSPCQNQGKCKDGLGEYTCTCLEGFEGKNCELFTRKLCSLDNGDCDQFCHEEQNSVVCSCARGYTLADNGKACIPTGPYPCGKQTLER
Sequence of Coagulation factor X (P00742 235-488 limits assumed): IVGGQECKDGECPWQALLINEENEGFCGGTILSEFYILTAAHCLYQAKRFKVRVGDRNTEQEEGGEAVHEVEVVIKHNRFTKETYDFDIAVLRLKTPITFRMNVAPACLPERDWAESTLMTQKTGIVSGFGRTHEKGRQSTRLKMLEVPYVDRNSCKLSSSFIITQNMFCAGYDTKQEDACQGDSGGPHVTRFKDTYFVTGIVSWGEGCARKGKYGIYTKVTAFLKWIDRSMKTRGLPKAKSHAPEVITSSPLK

On to `COc1ccc(OC2CCCN(c3ccc(-c4ccccc4S(C)(=O)=O)cc3F)C2=O)cc1` (stereo unspecified), for which the Selectivity ratio in data set [1], in data set [3] and in data set [4] was over 1000 each time. The Ki in [2] was determined as 200 nM.
`COC(=O)CN(C1CCCN(c2ccc(-n3ccccc3=O)cc2)C1=O)S(=O)(=O)c1cc2ccc(Cl)nc2s1` (stereo unspecified): the PT in [5] came to 4.4 µM. For the same molecule, the Selectivity ratio in data set [1] and in data set [4] was over 1000 in each case. The molecule further displayed a Ki in data set [2] of 0.043 nM. The Papp in data set [6] is 3.5 ×10⁻⁶ cm/s.
For the molecule `O=C1C(NS(=O)(=O)c2cc3ccc(Cl)nc3s2)CCCN1c1ccc(-n2ccccc2=O)cc1` (stereo unspecified), in data set [5], the PT turned out to be 15 µM. Besides, the Selectivity ratio in data set [1] and in data set [4] was over 1000 in each case. Also, the Ki in data set [2] was 0.05 nM. The Papp in [6] was 2 ×10⁻⁶ cm/s.
`CNC(=O)CN(C1CCCN(c2ccc(-n3ccccc3=O)cc2F)C1=O)S(=O)(=O)c1cc2ccc(Cl)nc2s1` (stereo unspecified): the PT in [5] was determined as 4.2 µM. Moreover, the Selectivity ratio in data set [1] and in data set [4] was over 1000 throughout. For the same molecule, the affinity in data set [2], expressed as Ki, was 0.037 nM. Also, in data set [6], the Papp turned out to be 0.1 ×10⁻⁶ cm/s.
Turning to `CN(C)CCN(C)C(=O)CN([C@H]1CCCN(c2ccc(-n3ccccc3=O)cc2F)C1=O)S(=O)(=O)c1ccc2cc(Cl)ccc2c1`, in data set [5], the PT amounted to 1.7 µM. Further, in data set [7], the clearance was 19.8 mL/min/kg. This molecule also showed a bioavailability in data set [8] of 4%. For the same molecule, the Selectivity ratio in data set [1] and in data set [4] was over 1000 each time. Further, the Ki in data set [2] was found to be 0.016 nM. The half-life in data set [9] is 6.45 h.
